The values that follow come from ChEMBL document CHEMBL3085624, “Design, synthesis, and biological evaluation of novel investigational nonapeptide KISS1R agonists with testosterone-suppressive activity” (J Med Chem, 2013).

As usually defined, the Ki is the equilibrium dissociation constant of an inhibitor or competing ligand from its target. Higher therefore signals a looser hold on the target.

Non-standard residues stand in square brackets, D forms with d. Residues, ends and D or L forms follow the SMILES beside them. 2Nal = N[C@@H](Cc1ccc2ccccc2c1)C(=O)O; Arg(Me) = CNC(=N)NCCC[C@H](N)C(=O)O; azaGly = NNC(=O)O

In assay [1] the target is T1, KiSS-1 receptor (Homo sapiens, UniProt Q969F8). Description: Binding affinity to human KISS1R expressed in CHO cell membranes.
In assay [2] the target is KiSS-1 receptor (Rattus norvegicus, UniProt Q924U1). As to the kind of experiment: Binding affinity to rat KISS1R.
Assay [3] has as its target T1, KiSS-1 receptor. Description: Agonist activity at recombinant human KISS1R expressed in CHO cells assessed as intracellular calcium mobilization incubated for 30 mins at 37 degC and 30 mins at room temperature by Fluo-4 NW staining-based FLIPR assay relative to Metastin (45 to 54). The class given is functional, cell-based. Put shortly: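 CHO cells stably expressing human KISS1R seeded at 15,000 cells/well, cultured 24 h, then loaded with Fluo-4 Direct in HBSS with 4 mM probenecid and 0.1% BSA (30 min 37 °C, 30 min room temperature). Compounds from 10 µM DMSO stocks diluted in sample buffer and added. Fluorescence read for 2 min at 2 s intervals. Peak counts give agonist activity. EC50 expressed as ratio to metastin(45-54).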
(In general: A change in cytosolic calcium serves as a functional read-out for many receptors and channels.)

KiSS-1 receptor (Rattus norvegicus, UniProt Q924U1), sequence (Q924U1 whole entry): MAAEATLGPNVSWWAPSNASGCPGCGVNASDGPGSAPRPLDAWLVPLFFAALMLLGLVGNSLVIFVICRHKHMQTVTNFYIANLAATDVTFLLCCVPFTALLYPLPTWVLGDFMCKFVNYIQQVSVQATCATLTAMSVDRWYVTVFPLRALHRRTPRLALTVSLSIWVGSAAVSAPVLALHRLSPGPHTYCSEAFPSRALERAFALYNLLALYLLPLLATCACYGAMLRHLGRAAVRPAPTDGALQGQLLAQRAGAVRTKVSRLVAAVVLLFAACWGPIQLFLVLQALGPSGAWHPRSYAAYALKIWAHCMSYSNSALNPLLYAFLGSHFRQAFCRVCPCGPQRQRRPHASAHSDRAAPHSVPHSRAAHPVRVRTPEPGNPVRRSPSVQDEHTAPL
T1 sequence (Q969F8 whole entry): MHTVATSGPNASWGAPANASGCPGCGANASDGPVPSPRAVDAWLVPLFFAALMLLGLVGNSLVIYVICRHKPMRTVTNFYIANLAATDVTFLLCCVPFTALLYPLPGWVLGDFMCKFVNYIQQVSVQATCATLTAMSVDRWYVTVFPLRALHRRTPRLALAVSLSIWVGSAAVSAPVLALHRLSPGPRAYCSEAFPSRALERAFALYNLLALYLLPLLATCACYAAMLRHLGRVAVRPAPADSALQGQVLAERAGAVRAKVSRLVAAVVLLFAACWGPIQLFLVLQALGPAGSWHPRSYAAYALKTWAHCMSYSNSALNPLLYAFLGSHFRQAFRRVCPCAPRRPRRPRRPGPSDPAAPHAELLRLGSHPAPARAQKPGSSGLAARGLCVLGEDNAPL

Take `CNC(N)=NCCC[C@H](NC(=O)[C@H](CC(C)C)NC(=O)CNC(=O)[C@H](Cc1ccccc1)NC(=O)[C@H](CO)NC(=O)[C@H](CC(N)=O)NC(=O)[C@H](Cc1c[nH]c2ccccc12)NC(=O)[C@H](CC(N)=O)NC(=O)[C@H](N)Cc1ccc(O)cc1)C(=O)N[C@@H](Cc1ccccc1)C(N)=O`: the affinity at KiSS-1 receptor [1] (cho), expressed as Ki, was 0.046 nM.
Regarding `CNC(N)=NCCC[C@H](NC(=O)[C@H](CC(C)C)NC(=O)NNC(=O)[C@H](Cc1ccccc1)NC(=O)[C@H](CO)NC(=O)[C@H](CC(N)=O)NC(=O)[C@H](Cc1ccncc1)NC(=O)[C@H](CC(N)=O)NC(=O)[C@H](N)Cc1ccc(O)cc1)C(=O)N[C@@H](Cc1ccccc1)C(N)=O`, the Ki at KiSS-1 receptor [2] and on KiSS-1 receptor [1] was 0.12 nM each time.
On KiSS-1 receptor [1], `CNC(N)=NCCC[C@H](NC(=O)[C@H](CC(C)C)NC(=O)NNC(=O)[C@H](Cc1ccccc1)NC(=O)[C@H](CO)NC(=O)[C@H](CC(N)=O)NC(=O)[C@@H](Cc1c[nH]c2ccccc12)NC(=O)[C@H](CC(N)=O)NC(=O)[C@H](N)Cc1ccc(O)cc1)C(=O)N[C@@H](Cc1ccccc1)C(N)=O` came in with an inhibition constant (Ki) of 0.078 nM.
For the compound `CNC(N)=NCCC[C@H](NC(=O)[C@H](CC(C)C)NC(=O)NNC(=O)[C@H](Cc1ccccc1)NC(=O)[C@H](CO)NC(=O)[C@H](CC(N)=O)NC(=O)[C@@H](Cc1ccncc1)NC(=O)[C@H](CC(N)=O)NC(=O)[C@H](N)Cc1ccc(O)cc1)C(=O)N[C@@H](Cc1ccccc1)C(N)=O`, the Ki at KiSS-1 receptor [2] and on KiSS-1 receptor [1] was 0.12 nM throughout.
As to `CNC(N)=NCCC[C@H](NC(=O)[C@H](CC(C)C)NC(=O)NNC(=O)[C@H](Cc1ccccc1)NC(=O)[C@H](CO)NC(=O)[C@H](CC(N)=O)NC(=O)[C@H](Cc1ccncc1)NC(=O)[C@@H](CC(N)=O)NC(=O)[C@@H](N)Cc1ccc(O)cc1)C(=O)N[C@@H](Cc1ccccc1)C(N)=O`, the inhibition constant (Ki) at KiSS-1 receptor [2] turned out to be 0.16 nM; on KiSS-1 receptor [1] it was 0.21 nM.
For `CNC(N)=NCCC[C@H](NC(=O)[C@H](CC(C)C)NC(=O)NNC(=O)[C@H](Cc1ccccc1)NC(=O)[C@H](CO)NC(=O)[C@H](CC(N)=O)NC(=O)[C@H](Cc1ccccc1)NC(=O)[C@H](N)Cc1ccc(O)cc1)C(=O)N[C@@H](Cc1ccccc1)C(N)=O`, the inhibitory constant (Ki) at KiSS-1 receptor [2] amounted to 0.15 nM; on KiSS-1 receptor [1], 0.086 nM.
Regarding `CNC(N)=NCCC[C@H](NC(=O)[C@H](CC(C)C)NC(=O)NNC(=O)[C@H](Cc1ccccc1)NC(=O)[C@H](CO)NC(=O)[C@H](CC(N)=O)NC(=O)[C@H](Cc1ccccc1)NC(=O)[C@H](N)Cc1cccnc1)C(=O)N[C@@H](Cc1ccccc1)C(N)=O`, the inhibitory constant (Ki) on KiSS-1 receptor [2] stood at 0.28 nM; at KiSS-1 receptor [1], 0.2 nM.
The corresponding values for `CNC(N)=NCCC[C@H](NC(=O)[C@H](CC(C)C)NC(=O)NNC(=O)[C@H](Cc1ccccc1)NC(=O)[C@H](CO)NC(=O)[C@H](CC(N)=O)NC(=O)[C@H](Cc1c[nH]c2ccccc12)NC(=O)[C@H](N)Cc1cccnc1)C(=O)N[C@@H](Cc1ccccc1)C(N)=O` are 0.13 nM and 0.11 nM.
On to `CC(C)C[C@H](NC(=O)NNC(=O)[C@H](Cc1ccccc1)NC(=O)[C@H](CO)NC(=O)[C@H](CC(N)=O)NC(=O)[C@H](Cc1c[nH]c2ccccc12)NC(=O)[C@H](CC(N)=O)NC(=O)[C@@H](N)Cc1ccc(O)cc1)C(=O)N[C@@H](CCCNC(=N)N)C(=O)N[C@@H](Cc1ccccc1)C(N)=O`, for which the affinity on KiSS-1 receptor [1], expressed as Ki, was 0.045 nM. For the same compound, at KiSS-1 receptor [3], the fold change (FC) was 1.7.
As for `CNC(=N)NCCC[C@H](NC(=O)[C@H](CC(C)C)NC(=O)NNC(=O)[C@H](Cc1ccccc1)NC(=O)[C@H](CO)NC(=O)[C@H](CC(N)=O)NC(=O)[C@H](Cc1c[nH]c2ccccc12)NC(=O)[C@@H](CC(N)=O)NC(=O)[C@H](N)Cc1ccc(O)cc1)C(=O)N[C@@H](Cc1ccccc1)C(N)=O`, the inhibition constant (Ki) at KiSS-1 receptor [1] came to 0.062 nM. For the same compound, the fold change (FC) at KiSS-1 receptor [3] was found to be 2.6.
Turning to `CNC(N)=NCCC[C@H](NC(=O)[C@H](CC(C)C)NC(=O)NNC(=O)[C@H](Cc1ccccc1)NC(=O)[C@H](CO)NC(=O)[C@H](CC(N)=O)NC(=O)[C@H](Cc1ccncc1)NC(=O)[C@@H](CC(N)=O)NC(=O)[C@H](N)Cc1ccc(O)cc1)C(=O)N[C@@H](Cc1ccccc1)C(N)=O`, the values for the Ki on KiSS-1 receptor [2] and at KiSS-1 receptor [1] were 0.095 nM and 0.11 nM, respectively.
In the case of `CNC(=N)NCCC[C@H](NC(=O)[C@H](CC(C)C)NC(=O)NNC(=O)[C@H](Cc1ccccc1)NC(=O)[C@H](CO)NC(=O)[C@H](CC(N)=O)NC(=O)[C@@H](Cc1c[nH]c2ccccc12)NC(=O)[C@@H](CC(N)=O)NC(=O)[C@H](N)Cc1ccc(O)cc1)C(=O)N[C@@H](Cc1ccccc1)C(N)=O`, the fold change (FC) at KiSS-1 receptor [3] came out at 8.6.
Consider `CNC(=N)NCCC[C@H](NC(=O)[C@H](CC(C)C)NC(=O)NNC(=O)[C@H](Cc1ccccc1)NC(=O)[C@H](CO)NC(=O)[C@H](CC(N)=O)NC(=O)[C@@H](Cc1c[nH]c2ccccc12)NC(=O)[C@H](CC(N)=O)NC(=O)[C@H](N)Cc1ccc(O)cc1)C(=O)N[C@@H](Cc1ccccc1)C(N)=O`, for which, on KiSS-1 receptor [3], the fold change (FC) was 3.7.
Consider `CNC(=N)NCCC[C@H](NC(=O)[C@H](CC(C)C)NC(=O)NNC(=O)[C@H](Cc1ccccc1)NC(=O)[C@H](CO)NC(=O)[C@H](CC(N)=O)NC(=O)[C@@H](Cc1ccncc1)NC(=O)[C@H](CC(N)=O)NC(=O)[C@H](N)Cc1ccc(O)cc1)C(=O)N[C@@H](Cc1ccccc1)C(N)=O`, for which the fold change (FC) on KiSS-1 receptor [3] was 3.6.
Take `CNC(=N)NCCC[C@H](NC(=O)[C@H](CC(C)C)NC(=O)NNC(=O)[C@H](Cc1ccccc1)NC(=O)[C@H](CO)NC(=O)[C@H](CC(N)=O)NC(=O)[C@@H](NC(=O)[C@@H](CC(N)=O)NC(=O)[C@H](N)Cc1ccc(O)cc1)[C@@H](C)O)C(=O)N[C@@H](Cc1ccccc1)C(N)=O`: the fold change (FC) on KiSS-1 receptor [3] is 7.3.
As for `CNC(=N)NCCC[C@H](NC(=O)[C@H](CC(C)C)NC(=O)NNC(=O)[C@H](Cc1ccccc1)NC(=O)[C@H](CO)NC(=O)[C@H](CC(N)=O)NC(=O)[C@H](Cc1c[nH]c2ccccc12)NC(=O)[C@@H](CO)NC(=O)[C@H](N)Cc1ccc(O)cc1)C(=O)N[C@@H](Cc1ccccc1)C(N)=O`, the fold change (FC) at KiSS-1 receptor [3] was found to be 3.7.
Turning to `CNC(=N)NCCC[C@H](NC(=O)[C@H](CC(C)C)NC(=O)NNC(=O)[C@H](Cc1ccccc1)NC(=O)[C@H](CO)NC(=O)[C@H](CC(N)=O)NC(=O)[C@H](Cc1c[nH]c2ccccc12)NC(=O)[C@H](CC(N)=O)NC(=O)[C@H](N)Cc1ccc(O)cc1)C(=O)N[C@@H](Cc1ccccc1)C(N)=O`, the fold change (FC) on KiSS-1 receptor [3] amounted to 2.8.
With `CNC(=N)NCCC[C@H](NC(=O)[C@H](CC(C)C)NC(=O)NNC(=O)[C@H](Cc1ccccc1)NC(=O)[C@H](CO)NC(=O)[C@H](CC(N)=O)NC(=O)[C@H](Cc1c[nH]c2ccccc12)NC(=O)[C@H](N)Cc1cccnc1)C(=O)N[C@@H](Cc1ccccc1)C(N)=O`, the fold change (FC) on KiSS-1 receptor [3] amounted to 8.7.
For `CNC(=N)NCCC[C@H](NC(=O)[C@H](CC(C)C)NC(=O)NNC(=O)[C@H](Cc1ccccc1)NC(=O)[C@H](CO)NC(=O)[C@H](CC(N)=O)NC(=O)[C@H](Cc1ccccc1)NC(=O)[C@H](N)Cc1ccc(O)cc1)C(=O)N[C@@H](Cc1ccccc1)C(N)=O`, the fold change (FC) on KiSS-1 receptor [3] was found to be 7.7.
On the same count and under the same terms, next, `CNC(=N)NCCC[C@H](NC(=O)[C@H](CC(C)C)NC(=O)NNC(=O)[C@H](Cc1ccccc1)NC(=O)[C@H](CO)NC(=O)[C@H](CC(N)=O)NC(=O)[C@H](Cc1ccccc1)NC(=O)[C@H](N)Cc1cccnc1)C(=O)N[C@@H](Cc1ccccc1)C(N)=O`: 5.8.
Regarding `CNC(=N)NCCC[C@H](NC(=O)[C@H](CC(C)C)NC(=O)NNC(=O)[C@H](Cc1ccccc1)NC(=O)[C@H](CO)NC(=O)[C@H](CC(N)=O)NC(=O)[C@H](Cc1ccncc1)NC(=O)[C@@H](CC(N)=O)NC(=O)[C@@H](N)Cc1ccc(O)cc1)C(=O)N[C@@H](Cc1ccccc1)C(N)=O`, the fold change (FC) on KiSS-1 receptor [3] is 2.7.
Regarding `CNC(=N)NCCC[C@H](NC(=O)[C@H](CC(C)C)NC(=O)NNC(=O)[C@H](Cc1ccccc1)NC(=O)[C@H](CO)NC(=O)[C@H](CC(N)=O)NC(=O)[C@H](Cc1ccncc1)NC(=O)[C@@H](CC(N)=O)NC(=O)[C@H](N)Cc1ccc(O)cc1)C(=O)N[C@@H](Cc1ccccc1)C(N)=O`, the fold change (FC) on KiSS-1 receptor [3] is 1.7.
As to `CNC(=N)NCCC[C@H](NC(=O)[C@H](CC(C)C)NC(=O)NNC(=O)[C@H](Cc1ccccc1)NC(=O)[C@H](CO)NC(=O)[C@H](CC(N)=O)NC(=O)[C@H](Cc1ccncc1)NC(=O)[C@H](CC(N)=O)NC(=O)[C@H](N)Cc1ccc(O)cc1)C(=O)N[C@@H](Cc1ccccc1)C(N)=O`, the fold change (FC) on KiSS-1 receptor [3] stood at 5.
With `CNC(=N)NCCC[C@H](NC(=O)[C@H](CC(C)C)NC(=O)NNC(=O)[C@H](Cc1ccccc1)NC(=O)[C@H](CO)NC(=O)[C@H](CC(N)=O)NC(=O)[C@H](CO)NC(=O)[C@H](N)Cc1ccc(O)cc1)C(=O)N[C@@H](Cc1ccccc1)C(N)=O` (H-[dY]SNSF[azaGly]L[Arg(Me)]F-NH2), the fold change (FC) at KiSS-1 receptor [3] was 61.
Consider `CNC(=N)NCCC[C@H](NC(=O)[C@H](CC(C)C)NC(=O)NNC(=O)[C@H](Cc1ccccc1)NC(=O)[C@H](CO)NC(=O)[C@H](CC(N)=O)NC(=O)[C@H](Cc1ccc2ccccc2c1)NC(=O)[C@H](N)Cc1ccc(O)cc1)C(=O)N[C@@H](Cc1ccccc1)C(N)=O` (H-[dY][2Nal]NSF[azaGly]L[Arg(Me)]F-NH2), for which, on KiSS-1 receptor [3], the fold change (FC) is 6.4.
As to `CNC(=N)NCCC[C@H](NC(=O)[C@H](CC(C)C)NC(=O)NNC(=O)[C@H](Cc1ccccc1)NC(=O)[C@H](CO)NC(=O)[C@H](CC(N)=O)NC(=O)[C@H](Cc1ccccc1)NC(=O)[C@@H](CC(N)=O)NC(=O)[C@H](N)Cc1ccc(O)cc1)C(=O)N[C@@H](Cc1ccccc1)C(N)=O` (H-[dY][dN]FNSF[azaGly]L[Arg(Me)]F-NH2), the fold change (FC) on KiSS-1 receptor [3] came out at 1.5.
`CC(C)C[C@H](NC(=O)CNC(=O)[C@H](Cc1ccccc1)NC(=O)[C@H](CO)NC(=O)[C@H](CC(N)=O)NC(=O)[C@H](Cc1c[nH]c2ccccc12)NC(=O)[C@H](CC(N)=O)NC(=O)[C@@H](N)Cc1ccc(O)cc1)C(=O)N[C@@H](CCCNC(=N)N)C(=O)N[C@@H](Cc1ccccc1)C(N)=O` [KISSPEPTIN-10] came in with a Ki on KiSS-1 receptor [1] of 0.039 nM.
